According to ChEMBL document CHEMBL3120090, “High-affinity recognition of HIV-1 frameshift-stimulating RNA alters frameshifting in vitro and interferes with HIV-1 infectivity” (J Med Chem, 2014):
Active and inactive are the calls of the source. The rule behind the calls is not given here.

Experiments:
[1] = system: Human immunodeficiency virus 1; assay: Binding affinity to HIV-1 FSS RNA in HBS buffer at pH 7.4 assessed as association rate by surface plasmon resonance analysis
Procedure, shortened: (§1)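 RNA captured on SPR chips at low (~300 RU) and high (~1200 RU) density, each measured once. Compound flowed in HBS (0.01 M HEPES, 0.150 M NaCl, pH 7.4) at 60 μL/min over at least five concentrations, each injected at least twice. A 20 s 0.5 or 1 M NaCl pulse regenerated the chip where needed. Reference-subtracted, blank-corrected sensorgrams (association plus dissociation) were globally fit to 1:1 Langmuir; error is standard error of the fit.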

[2] = Binding affinity to yeast tRNA after 10 mins by fluorescence titration analysis; set-up: species or system Saccharomyces cerevisiae
Procedure, shortened: (§2)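 Solution fluorescence titration in 20 mM HEPES, 150 mM NaCl. Compound at 1 μM, titrated with unlabeled HIV-1 FSS RNA (10 μM stock), FSS DNA or yeast tRNA (40 μM stocks). 10 min equilibration after each addition. Quenching of benzo[g]quinoline fluorescence read in triplicate 1 min apart, corrected for dilution; KD from saturable quenching. Error is SD.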

[3] = system: Human immunodeficiency virus 1; assay: Antiviral activity against HIV-1 NL4-3 assessed as reduction in viral infectivity in human TZM-bl cells after 48 hrs by firefly luciferase reporter gene assay; format: functional, organism-based; details: Human immunodeficiency virus 1, NL4-3, TZM-bl
Procedure, shortened: (§3)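 Single-round infectivity of VSV-G pseudotyped HIV-1 (pDHIV3-GFP, NL4-3 genes minus nef/env) made in transfected HEK293T producer cells. Compounds added to producers 4 h post-transfection; virions harvested at 24 h, filtered, normalized by p24 ELISA. TZM-bl cells (10,000/well) infected with 500 pg p24/well in triplicate for 48 h; LTR-driven firefly luciferase luminescence read. EC50 derived from concentration series.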

[4] = Selectivity ratio of KD for yeast tRNA to KD for HIV-1 FSS RNA
Procedure, shortened: (§4)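 Ratios of fluorescence-titration KD values (20 mM HEPES, 150 mM NaCl; compound 1 μM): KD for FSS DNA or total yeast tRNA divided by KD for HIV-1 FSS RNA.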

[5] = system: Human immunodeficiency virus 1; assay: Binding affinity to HIV-1 FSS RNA in 20 mM HEPES buffer assessed as association rate by surface plasmon resonance analysis in presence of 150 mM NaCl, 5 mM MgCl2 and 0.005 % tween-20
Procedure, shortened: (§5)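 SPR with HIV-1 FSS RNA captured on low-density (~300 RU) and high-density (~1200 RU) chips. Compound flowed at 50 μL/min in 20 mM HEPES, 150 mM NaCl, 5 mM MgCl2, 0.005% Tween-20. 0.5 or 1 M NaCl regeneration as needed. Each concentration injected at least twice. Kinetic constants and KD from individual fits of reference-subtracted sensorgrams.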

[6] = Cellular uptake in nucleus of HEK293FT cells at 50 uM measured for 12 hrs by fluorescence microscopy; format: ADME, cell-based; details: human
[7] = Cytotoxicity against HEK293FT cells assessed as cell viability at <60 uM after 24 hrs by WST-1 assay; format: cell-based; details: human
Procedure, shortened: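 HEK293FT cells at 80% confluence in DMEM/10% FBS exposed to compound (up to 0.5 mM) or a water control, in triplicate, for 24 h at 37 °C. WST-1 reagent then added for 2 h. Absorbance at 450 minus 690 nm, blank-corrected, plotted against concentration. Error is SD of three measurements.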

[8] = system: Human T-lymphotropic virus 2; assay: Binding affinity to HTLV-2 FSS RNA up to 3 uM by surface plasmon resonance analysis
[9] = system: Human immunodeficiency virus 1; assay: Antiviral activity against HIV-1 NL4-3 infected in TZM-bl cells after 24 hrs
[10] = Binding affinity to HIV-1 FSS RNA after 10 mins by fluorescence titration analysis; set-up: species or system Human immunodeficiency virus 1; procedure, shortened: as §2
[11] = Selectivity ratio of KD for FSS DNA (unknown origin) to KD for HIV-1 FSS RNA; procedure, shortened: as §4
[12] = Binding affinity to HIV-1 FSS RNA in HBS buffer at pH 7.4 by surface plasmon resonance analysis; set-up: species or system Human immunodeficiency virus 1; details: read-out: Kd; procedure, shortened: as §1
[13] = system: HEK293FT; assay: Binding affinity to HIV-1 FSS RNA transfected in HEK293FT cells at 50 uM after 36 hrs by Renilla/firefly luciferase reporter gene assay; format: cell-based; details: Human immunodeficiency virus 1
Procedure, shortened: (§6)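 HEK293FT cells (1.5 × 10^4/well) transiently transfected with pDualHIV(−1) or in-frame pDualHIV(0) Rluc–FSS–Fluc plasmid (0.2 μg). Compound (0–50 μM) added 5 h later, in triplicate, for 36 h at 37 °C. Fluc/Rluc ratio from lysate, expressed relative to untreated transfected cells (100%). Error is SEM.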

[14] = Cellular uptake in cytoplasm of HEK293FT cells at 50 uM measured for 12 hrs by fluorescence microscopy; format: ADME, cell-based; details: human
[15] = Binding affinity to HIV-1 FSS RNA in 20 mM HEPES buffer assessed as dissociation rate by surface plasmon resonance analysis in presence of 150 mM NaCl, 5 mM MgCl2 and 0.005 % tween-20; set-up: species or system Human immunodeficiency virus 1; procedure, shortened: as §5
[16] = system: Human immunodeficiency virus 1; assay: Antiviral activity against HIV-1 NL4-3 assessed as reduction in viral infectivity in human TZM-bl cells at 20 uM after 48 hrs by firefly luciferase reporter gene assay; format: functional; set-up: scale not given: the % may be the effect or the level left; procedure, shortened: as §3
[17] = system: Human immunodeficiency virus 1; assay: Antiviral activity against HIV-1 NL4-3 assessed as reduction in viral production […] after 24 hrs by fluorescence microscopy; format: functional, organism-based
Procedure, shortened: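 HEK293T producer cells transfected with GFP-marked pseudotyped HIV-1 vector plus VSV-G and treated with compound 4 h after transfection. Proviral GFP expression imaged by fluorescence microscopy 24 h after treatment, before virions were harvested.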

[18] = system: HEK293FT; assay: Binding affinity to HIV-1 FSS RNA transfected in HEK293FT cells after 36 hrs by Renilla/firefly luciferase reporter gene assay; format: cell-based; details: Human immunodeficiency virus 1; procedure, shortened: as §6
[19] = Binding affinity to HIV-1 FSS RNA in 20 mM HEPES buffer by surface plasmon resonance analysis in presence of 150 mM NaCl, 5 mM MgCl2 and 0.005 % tween-20; set-up: species or system Human immunodeficiency virus 1; procedure, shortened: as §5
[20] = Binding affinity to FSS DNA (unknown origin) after 10 mins by fluorescence titration analysis; procedure, shortened: as §2
[21] = system: HEK293FT; assay: Binding affinity to HTLV-2 FSS RNA transfected in HEK293FT cells at 1 to 50 uM after 36 hrs by Renilla/firefly luciferase reporter gene assay; format: cell-based; details: Human T-lymphotropic virus 2
Procedure, shortened: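 HEK293FT cells transiently transfected with pDualHTLV-2(−1) (Fluc made only via −1 frameshift at the HTLV-2 site) and treated 5 h later with compound (0–50 μM) in triplicate for 36 h at 37 °C. Fluc/Rluc ratio from lysate, relative to untreated transfected cells. Error is SEM.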

[22] = system: Human immunodeficiency virus 1; assay: Increase in HIV-1 NL4-3 reverse transcriptase p66/51 level at 10 to 40 uM by Western blotting analysis; format: functional, organism-based
Procedure, shortened: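 Pseudotyped virions from compound-treated producer cells, equal loads by p24 ELISA, pelleted through 20% sucrose at 100,000g. Western blot for RT and p24. Densitometry of nonsaturated bands gave p160/(p66+p51) and total RT/p24 ratios.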

[23] = Binding affinity to HIV-1 FSS RNA in HBS buffer at pH 7.4 assessed as dissociation rate by surface plasmon resonance analysis; set-up: species or system Human immunodeficiency virus 1; procedure, shortened: as §1
[24] = system: Human immunodeficiency virus 1; assay: Antiviral activity against HIV-1 NL4-3 assessed as reduction in viral infectivity in human TZM-bl cells at 40 uM after 48 hrs by firefly luciferase reporter gene assay; format: functional; set-up: scale not given: the % may be the effect or the level left

Row | SMILES | Ka [1] | Kd [12] | Dissociation rate constant (koff) [23] | Kd [2] | EC50 [3] | Ratio [4] | Ka [5] | Drug uptake [6] | Activity [7] | Activity [8] | Activity [9] | Kd [10] | Activity [13] | Drug uptake [14] | Kd [15] | Activity [17] | Activity [18] | Kd [19] | Kd [20] | Activity [21] | also measured
1 | CCc1nc2cc3ccccc3cc2cc1C(=O)N[C@@H](C/C=C\C[C@H](NC(=O)c1cc2cc3ccccc3cc2nc1CC)C(=O)N1CCC[C@H]1C(=O)N[C@@H](Cc1ccccc1)C(=O)NCCCN)C(=O)N1CCC[C@H]1C(=O)N[C@@H](Cc1ccccc1)C(=O)NCCCN | 4.25 ×10⁴ /M/s | 0.102 µM | 4.11 ×10⁻³ /s | 0.334 µM | 3.9 µM | 5 | 2.17 ×10⁴ /M/s | Active | Non-toxic | inactive | Active | 0.066 µM | > 50% | Active | 1.35 ×10⁻³ /s | Dose-dependent effect | Dose-dependent effect | 0.071 µM | 0.265 µM | inactive | Ratio [11]: 4; Activity [16]: >90%; Activity [22]: Active
2 | CCc1nc2cc3ccccc3cc2cc1C(=O)N[C@@H](C/C=C/C[C@H](NC(=O)c1cc2cc3ccccc3cc2nc1CC)C(=O)N1CCC[C@H]1C(=O)N[C@@H](Cc1ccccc1)C(=O)NCCCN)C(=O)N1CCC[C@H]1C(=O)N[C@@H](Cc1ccccc1)C(=O)NCCCN | 3.99 ×10⁴ /M/s | 0.089 µM | 3.75 ×10⁻³ /s | 0.217 µM | 25.6 µM | 2.14 | 3.68 ×10⁴ /M/s | Active | Non-toxic | inactive | Active | 0.101 µM | > 50% | Active | 3.46 ×10⁻³ /s | Dose-dependent effect | Dose-dependent effect | 0.096 µM | 0.118 µM | inactive | Activity [24]: >90%; Activity [22]: Active
3 | CC(C)(C)NC(=O)[C@@H]1CN(Cc2cccnc2)CCN1C[C@@H](O)C[C@@H](Cc1ccccc1)C(=O)N[C@H]1c2ccccc2C[C@H]1O [INDINAVIR] |  |  |  |  | 0.0148 µM |  |  |  |  |  |  |  |  |  |  |  |  |  |  |  | 

Continued, in another order:

Row | Ka [1] | Kd [12] | Dissociation rate constant (koff) [23] | SMILES | Kd [2] | EC50 [3] | Ratio [4] | Ka [5] | Drug uptake [6] | Activity [7] | Activity [8] | Activity [9] | Kd [10] | Activity [13] | Drug uptake [14] | Kd [15] | Activity [17] | Activity [18] | Kd [19] | Kd [20] | Activity [21] | also measured
4 | 7.71 ×10³ /M/s | 20.7 µM | 1.63 ×10⁻¹ /s | CCc1nc2cc3ccccc3cc2cc1C(=O)N[C@@H](C/C=C/C[C@H](N)C(=O)N1CCC[C@H]1C(=O)N[C@@H](Cc1ccccc1)C(=O)NCCCN)C(=O)N1CCC[C@H]1C(=O)N[C@@H](Cc1ccccc1)C(=O)NCCCN |  |  |  |  |  |  | inactive |  |  |  |  |  |  |  |  |  |  | 
5 | 4.58 ×10³ /M/s | 2.76 µM | 1.21 ×10⁻² /s | CCc1nc2cc3ccccc3cc2cc1C(=O)N[C@@H](C/C=C\C[C@H](N)C(=O)N1CCC[C@H]1C(=O)N[C@@H](Cc1ccccc1)C(=O)NCCCN)C(=O)N1CCC[C@H]1C(=O)N[C@@H](Cc1ccccc1)C(=O)NCCCN |  |  |  |  |  |  | inactive |  |  |  |  |  |  |  |  |  |  | 
6 | 1.62 ×10³ /M/s | 4.66 µM | 7.5 ×10⁻³ /s | CCc1nc2ccccc2cc1C(=O)N[C@@H](C/C=C/C[C@H](NC(=O)c1cc2ccccc2nc1CC)C(=O)N1CCC[C@H]1C(=O)N[C@@H](Cc1ccccc1)C(=O)NCCCN)C(=O)N1CCC[C@H]1C(=O)N[C@@H](Cc1ccccc1)C(=O)NCCCN |  |  |  |  |  |  |  |  |  |  |  |  |  |  |  |  |  | 
